Screens from PubChem.
In the library only some 1.3% were active in any assay of this set; here they are far more common.
CRFR2-BP ag = agonists of CRF-BP/CRF-R2 complex, primary screen, cell-based, HEK293, calcium dye fluorescence, uHTS; CRF-binding protein / CRF receptor 2 complex (human); calcium dye fluorescence (FLIPR); percent of saturating CRF peptide response; activation, % at 13.2 µM; actives 0.46% (n = 350,000);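 active = activation of at least 50%, plus an integration ratio under a set limit after plate pattern correction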
DDE Tn7 FP inh = inhibitors of Tn7 peptide binding to fibrin DD(E), primary screen, biochemical, fluorescence polarization, human fibrin, Tn7 probe; Fibrinogen beta chain (Homo sapiens), P02675; FP displacement of FITC-Tn7 peptide from fibrin DD(E); 0% = median of compound wells per plate; inhibition, % at 8.3 µM; actives 0.13% (n = 370,000); AID 720508, 2013;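 active = inhibition above the mean of compounds falling within the control limits plus 3 SD of them, cut at about 14% in these data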
Target sequence (P02675 whole entry, looked up): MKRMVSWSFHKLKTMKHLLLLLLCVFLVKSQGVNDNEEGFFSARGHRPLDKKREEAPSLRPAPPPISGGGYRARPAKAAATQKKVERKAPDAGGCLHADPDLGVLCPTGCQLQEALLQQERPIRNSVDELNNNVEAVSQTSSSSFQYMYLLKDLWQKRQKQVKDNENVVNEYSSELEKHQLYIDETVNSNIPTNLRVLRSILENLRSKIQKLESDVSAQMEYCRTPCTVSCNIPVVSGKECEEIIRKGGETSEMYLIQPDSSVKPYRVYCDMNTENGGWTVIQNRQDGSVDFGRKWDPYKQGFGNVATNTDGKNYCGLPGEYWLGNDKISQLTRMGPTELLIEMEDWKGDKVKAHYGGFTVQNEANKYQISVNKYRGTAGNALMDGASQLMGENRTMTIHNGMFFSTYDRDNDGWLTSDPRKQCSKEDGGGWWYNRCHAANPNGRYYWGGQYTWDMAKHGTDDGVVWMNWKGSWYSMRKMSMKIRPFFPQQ
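assay system = human clot-derived fibrin DD(E) complex | quantity = Fibrin-DD(E) at 2 µM final | timing = 10 min preincubation, 3 h with tracer, room temperature | signal = fluorescence polarization | measure = percent inhibition | benchmarks = high control wells with 10 µM unlabelled Aha-Tn7 peptide (full inhibition) | replicates = singlicate testing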
CRFBP-R2 block = antagonists of CRF-BP/CRF-R2 complex, primary screen, cell-based, HEK293, calcium dye fluorescence, uHTS | actives 0.59% (n = 350,000) | AID 588475, 2011 | CRF-induced calcium fluorescence | inhibition, % at 11.8 µM;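 active = inhibition of the ligand-induced calcium signal above about 50% at the single tested concentration, limit read from the data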
Tn6 DDE FP = inhibitors of Tn6 peptide binding to fibrin DD(E), primary screen, biochemical, fluorescence polarization, human fibrin, Tn6 probe | AID 720509, 2013 | actives 0.21% (n = 370,000) | Fibrinogen beta chain (Homo sapiens), P02675 | inhibition, % at 8.3 µM | Fibrin DD(E) TRITC-Tn6 fluorescence polarization displacement;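 active = inhibition above a per-campaign cutoff: mean of compounds within control limits plus 3 SD, cut at about 15% in these data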
DDE Tn6 FP ctr = counter-screen for inhibitors of Tn6 peptide binding to fibrin DD(E); TRITC-Tn6 fluorescence polarization displacement; 0% = median of compound wells, not DMSO; shares compounds with Tn6 DDE FP; actives 2% (n = 680); AID 720621; inhibition, % at 8.3 µM;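 active = inhibition above the mean of test compounds lying between the control limits plus 3 SD of those, cut at about 14% in these data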
Tn6 DDE conf = inhibitors of Tn6 peptide binding to fibrin DD(E), confirmation, biochemical, fluorescence polarization, human fibrin, Tn6 probe. shares compounds with Tn6 DDE FP. FP displacement of TRITC-Tn6 peptide from DD(E); 0% = per-plate median of test wells. inhibition, % at 8.3 µM. actives 10% (n = 680). AID 720631, 2013;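 active = inhibition above the mean of compounds lying within the control limits plus 3 SD, cut at about 16% in these data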
Large screens that a line does not name were inactive (follow-up assays come after a bar, where shown).

CC(C)(C)OC(=O)N1CCC(N[C@@H](Cc2c[nH]c3ccccc23)C(=O)NCCc2c[nH]c3ccccc23)(C(=O)NC2CCCCC2)CC1	none (no result: CRFR2-BP ag, CRFBP-R2 block)
COc1cc(NC(=O)CSc2nccc(C)n2)c(C(=O)O)cc1OC	none
N#Cc1ccc(/C=C2\CC3(OC(=O)c4cccc(F)c4)CCCN2C3)cc1 (stereo not given)	none (no result: CRFR2-BP ag, CRFBP-R2 block)
CCCCCCCCN1CCS(=O)(=O)N(Cc2ccc(C(F)(F)F)cc2)C(C(=O)OC)C1 (stereo not given)	none (no result: CRFR2-BP ag, CRFBP-R2 block)
C/C(=N\NC(=O)COc1cccc(Cl)c1)c1ccc2c(c1)OCCO2	none
O=C1CC(Nc2ccc(N3CCOCC3)cc2)C(=O)N1Cc1ccccc1 (stereo not given)	Tn6 DDE FP 20 | DDE Tn6 FP ctr inactive | Tn6 DDE conf inactive
COc1ccc(CNC2CCC23CCCCC3)cc1OC (stereo not given)	none (no result: CRFR2-BP ag, CRFBP-R2 block)
COc1ccc(CNC(=O)C[C@H]2C[C@H](C(=O)N3CCOCC3)[C@@]3(CCC4CCCC4)c4[nH]c5cc(-c6ccco6)ccc5c4CCN3C2=O)cc1OC	Tn6 DDE FP 16 | DDE Tn6 FP ctr inactive | Tn6 DDE conf inactive
COc1cccc(C2SCC(=O)N2c2ccc(C)cc2)c1OC (stereo not given)	none
Nc1ncnc2c1CN(Cc1ccccc1)CC2	Tn6 DDE FP 65 | DDE Tn6 FP ctr inactive | Tn6 DDE conf inactive
O=C(CCN1CCOCC1)N1CCCC(Nc2ccc(F)cc2)C1 (stereo not given)	Tn6 DDE FP 15 | DDE Tn6 FP ctr inactive | Tn6 DDE conf inactive
CCOc1ccc(CCNC(=O)c2cc3sc(Cl)cc3n2C)cc1OCC	Tn6 DDE FP 33.8 | DDE Tn6 FP ctr inactive | Tn6 DDE conf inactive
O=C(CSc1nnc(-c2cccc(Cl)c2)n1Cc1ccco1)Nc1ccc2c(c1)OCO2	none (no result: CRFR2-BP ag, CRFBP-R2 block)
Cc1ccc(C)c(-n2nnnc2SCC(=O)NNC(=O)c2ccco2)c1	Tn6 DDE FP 20 | DDE Tn6 FP ctr inactive | Tn6 DDE conf inactive
Cc1c(C(=O)N2CCCCC2)c(S(=O)(=O)NCCc2ccccc2)c(C)n1C	none
Cc1ccc(NC(=O)/C=C/c2ccc([N+](=O)[O-])s2)cc1	Tn6 DDE FP 17.5 | DDE Tn6 FP ctr inactive | Tn6 DDE conf inactive
Cc1c(S(=O)(=O)N2CCN(c3cccc(Cl)c3)CC2)c(=O)n(C)c(=O)n1C	none
Cc1cn([C@H]2C[C@H](O)[C@@H](/C=C/C(=O)NCCC(C)C)O2)c(=O)[nH]c1=O	Tn6 DDE FP 15 (no result: CRFR2-BP ag, CRFBP-R2 block) | DDE Tn6 FP ctr inactive | Tn6 DDE conf inactive
Cc1cc(C)c2cccc(N)c2n1	none
CCOc1ccc2noc3c2c1C(=O)c1ccccc1-3	Tn6 DDE FP 41 | DDE Tn6 FP ctr 53 | Tn6 DDE conf inactive
Cn1cccc1/C=N/n1c(-c2ccc(Cl)cc2)n[nH]c1=S	none
Cc1ccc(S(=O)(=O)N2CCN(c3nc(C)c4c(c3C#N)CC(C)(C)OC4)CC2)cc1	Tn6 DDE FP 15.6 | DDE Tn6 FP ctr inactive | Tn6 DDE conf inactive
Cc1cccc(C(=O)NNC(=O)CN2C(=O)c3ccccc3C2=O)c1	Tn6 DDE FP 17 | DDE Tn6 FP ctr inactive | Tn6 DDE conf inactive
CCC1(C)CC(CCN(Cc2ccco2)C(C)=O)(c2ccccc2)CCO1 (stereo not given)	Tn6 DDE FP 16.8 | DDE Tn6 FP ctr inactive | Tn6 DDE conf inactive
COc1cccc(CNC(=O)C2=C(C)C(=O)OC23CCC(C)CC3)c1 (stereo not given)	Tn6 DDE FP 19 | DDE Tn6 FP ctr inactive | Tn6 DDE conf inactive
Cc1cc(C)cc(C(=O)OCCCN(C)C2CN(Cc3cn(Cc4ccccc4F)nn3)S(=O)(=O)C2)c1 (stereo not given)	none (no result: CRFR2-BP ag, CRFBP-R2 block)
COc1ccc(-c2nnc3c4ccccc4c(C)nn23)cc1S(=O)(=O)N1CCN(CCO)CC1	Tn6 DDE FP 23 | DDE Tn6 FP ctr inactive | Tn6 DDE conf inactive
COc1ccc(S(=O)(=O)N(C)C[C@H]2Oc3ccc(NC(=O)Nc4ccc(C(F)(F)F)cc4)cc3C(=O)N([C@H](C)CO)C[C@@H]2C)cc1	Tn6 DDE FP 81.4 | DDE Tn6 FP ctr inactive | Tn6 DDE conf 34.2
N[C@H](C(=O)N[C@@H](Cc1ccccc1)C(=O)N1CCC2CCN(S(=O)(=O)c3ccccc3)CC21)c1ccccc1 (stereo not given in full)	none (no result: CRFR2-BP ag, CRFBP-R2 block)
CC(C)(C)c1ccc(OCCCN2CCC(C(O)(c3ccccc3)c3ccccc3)CC2)cc1	none (no result: CRFR2-BP ag, CRFBP-R2 block)
N#C/C(=C\c1ccc(O)c(O)c1)C(=O)NCCc1ccccc1	none
